Ba/F3 V617F tox = reduced viability of JAK2V617F-dependent Ba/F3 cells, primary screen, JAK2V617F inhibitor project, cell-based, Ba/F3 EpoR-JAK2V617F, luminescence; hit rate 1.1% among 220,000; ATP luminescence; inhibition, % at 5.6 µM;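 active means inhibition above the campaign mean plus 3 SD over all tested compounds, cut at about 24% in these data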;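 further: cytokine-independent growth of Ba/F3 cells driven by EpoR plus mutant JAK2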
MT stabilizer = microtubule stabilizers in HeLa cells, primary screen, imaging, high-content imaging | hit rate 0.83% among 200,000 | HeLa tubulin immunostaining HCS, 24 h; share of cells brighter than vehicle mean+2SD | AID 2205, 2009 | % tubulin-high responders, % at 10 µM;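 active means plate Z-score above 3 for both tubulin-high and condensed-nucleus cell shares, with cell loss under 80%, at 10 µM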;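 further: anti alpha tubulin signal scored within the nucleus-defined area of each cell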
IEC-6 tox = cytotoxicity in IEC-6 intestinal epithelial cells, primary screen, cytotoxicity control for KLF5 inhibitor project, cell-based, luminescence; inhibition, % at 5 µM; IEC-6 cytotoxicity, luminescence viability; hit rate 0.78% among 290,000; AID 1825, 2009
b-catenin transl = modulators of beta-catenin nuclear translocation, primary screen, imaging, HeLa cells, immunofluorescence, high-content. hit rate 0.3% among 190,000. nuclear translocation activity, % at 5 µM;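 active means nuclear translocation activity above 50% at 5 µM, with a well cell count of 50 or more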;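 further: per-cell ratio of nuclear to cytoplasmic median beta-catenin stain intensity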
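assay system = human HeLa cells, endogenous beta-catenin | times = compound treatment 24 h, 37°C, 5% CO2 | detection = Anti-beta-catenin immunofluorescence on PFA-fixed, Triton-permeabilized cells, DAPI nuclei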
APP 5UTR inh = inhibitors of APP translation via 5'UTR reporter, primary screen, APP 5'UTR luciferase, SH-SY5Y cells; inhibition, % at 2 µM; SH-SY5Y APP 5'UTR-luciferase reporter, luminescence; AID 1285, 2008; hit rate 0.82% among 190,000;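 active means inhibition above a set limit, derived from the sample mean plus 3 SD, cut at about 45% in these data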
BaF3 parental = parental Ba/F3 cell viability inhibition, counter-screen for JAK2V617F inhibitor project, murine pro-B, CellTiter-Glo luminescence. CellTiter-Glo ATP luminescence. inhibition, % at 5.6 µM. hit rate 1.1% among 220,000. AID 1486, 2009;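 active means inhibition above a per-campaign cutoff, the mean inhibition of all tested compounds plus 3 SD, cut at about 27% in these data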
IEC-6 tox confirm = cytotoxic compounds in IEC-6 epithelial cells, confirmation, cytotoxicity control, cell-based, luminescence; shares compounds with IEC-6 tox; IEC-6 rat intestinal epithelial viability; inhibition, % at 5 µM; hit rate 63% among 1,900; AID 1907, 2009
Hits are given with their value; . = inactive; / = no result given. Compounds with a hit are over-represented: about 2.2% of the library has one in this group of screens. Unless noted, no stated cut-off is given here; in the data, active means inhibition above about 22%; inactive means the rest.

SMILES | Ba/F3 V617F tox | MT stabilizer | IEC-6 tox | b-catenin transl | APP 5UTR inh | BaF3 parental | IEC-6 tox confirm
Cc1[nH]n(-c2ccccc2)c(=O)c1/C=N/NC(=O)c1ccccc1F | / | / | 30 | / | / | / | .
Cc1cccc2c(C(=O)N3CCN(c4ccccn4)CC3)cc(-c3cccc(Br)c3)nc12 | / | / | 29.0 | / | / | / | .
C/C(=N/NC(=O)CNC(=O)c1ccccn1)c1ccccc1 | . | . | . | . | . | . | /
COC(=O)Nc1nc(-c2ccccc2)c(C(=O)c2ccccc2)s1 | 80 | . | 84 | 162 | 95 | 78 | 56
COCCNc1nc(N2CCCCC2)c2cnn(C)c2n1 | / | / | . | / | / | / | /
COc1ccc(-c2csc(-c3ccc(O)cc3)n2)cc1 | 64 | / | 50 | . | / | 47 | 44
CCN1C(=O)C(=Cc2cccc(OC)c2Oc2ccc([N+](=O)[O-])cc2[N+](=O)[O-])SC1=S | / | / | . | / | / | / | /
O=C(CCN1CCN(Cc2ccccc2)CC1)Nc1cccc(Br)c1 | / | / | . | / | / | / | /
CC(C)/C=C(/C(=O)c1ccc(Cl)cc1Cl)n1cncn1 | / | / | . | / | / | / | /
O=C(Nc1ccc(N2CCN(C(=O)c3cccs3)CC2)cc1)c1ccc([N+](=O)[O-])o1 | / | / | 101.4 | / | / | / | 95.8
Cc1ccccc1NC(=O)c1ccc([N+](=O)[O-])o1 | . | . | . | . | . | . | /
COc1ccc(S(=O)(=O)N2CCOC2CNC(=O)C(=O)NCCCN2CCOCC2)cc1OC (centres undefined) | / | / | . | / | / | / | /
O=C(c1cccc(S(=O)(=O)N2CCCCCC2)c1)N1CCN(c2ccccc2)CC1 | . | . | . | . | . | . | /
CC(=O)c1c2c3c(c(Br)ccc3n(C)c1=O)C(=O)c1ccccc1-2 | / | / | 44 | / | / | / | .
COc1cc2c(cc1OC)CN(c1ccc([N+](=O)[O-])cc1Cl)CC2 | . | . | . | . | . | . | /
CCOC(=O)Nc1ccc2nc(Sc3ccc(Cl)cc3)sc2c1 | . | / | 38 | . | / | . | 24
COc1ccc(/C=C/C(=O)c2cc(F)ccc2OC(=O)c2ccccc2OC)cc1OC | . | . | 52.4 | . | 88.7 | . | 41.4
C=CCSc1nccc(-c2nn(-c3ccc(C)cc3)ccc2=O)n1 | 36.8 | 39.3 | 39.1 | . | 88.1 | 46.3 | 34.0
Cc1ccn2cc(-c3ccc(O)c(O)c3)nc2c1 | / | / | 23 | / | / | / | .
CCc1ccc(CNC(=O)C2Cc3cc(S(=O)(=O)N4CCCC4)ccc3N2C(C)=O)cc1 (centres undefined) | / | / | . | / | / | / | /
O=C(OCc1ccccc1Cl)c1ccc(-n2cnnc2)cc1 | . | . | . | . | . | . | /
CC(C)(C)C(=O)/C(=C/c1ccc(Cl)cc1)n1cncn1 | / | / | 29.1 | / | / | / | .
O=C(Nc1ccc(N2CCOCC2)cc1)c1ccc([N+](=O)[O-])o1 | / | / | 79.4 | / | / | / | 25.4
COc1ccc(CN(C)S(=O)(=O)c2ccc3c(c2)OCCO3)cc1 | / | / | . | / | / | / | /
Cc1cccc(CS(=O)(=O)c2ncc(Cl)c(C(=O)Nc3nnc(C(C)C)s3)n2)c1 | / | / | 60 | / | / | / | .
SMILES | Ba/F3 V617F tox | MT stabilizer | IEC-6 tox | b-catenin transl | APP 5UTR inh | BaF3 parental | IEC-6 tox confirm
CCCCCOC(=O)c1[nH]c2c(c1C)C(=O)CC(c1ccco1)C2 (centres undefined) | 94.7 | . | 93.9 | 59.1 | 95.3 | 94.6 | 79.3
COc1ccc(COc2cc(-c3cccc(OC)c3)nc3ccc(NC(=O)c4ccc(N(C)C)cc4)cc23)cc1 | 76 | 20 | 49 | / | . | 75 | .
CC(OC(=O)c1ccco1)C(=O)NCc1ccc2c(c1)OCO2 (centres undefined) | / | / | . | / | / | / | /
Cc1cc(-c2ccc(C(C)C)c(S(=O)(=O)N3CCN(c4ccccn4)CC3)c2)on1 | / | / | 23.2 | / | / | / | .
COC(=O)CN(C)C(=O)c1cccc(OC2CCN(S(=O)(=O)N(C)C)CC2)c1 | / | / | . | / | / | / | /
CC1CCCCN1CCNC(=O)c1ccc2c(=O)n(Cc3ccc(Cl)cc3)c(=S)[nH]c2c1 (centres undefined) | / | / | . | / | / | / | /
O=C(NC12CC3CC(CC(C3)C1)C2)c1ccc([N+](=O)[O-])o1 | / | / | 66 | / | / | / | 25
CC(NC(=O)c1cc(F)c(F)c(F)c1F)c1ccc(-n2ccnc2)cc1 (centres undefined) | / | / | . | / | / | / | /
O=C(O)c1ccc2noc(-c3ccccc3)c2c1 | . | . | . | . | . | . | /
CC(C)C(=O)c1cn(CC(=O)NCc2ccco2)c2ccccc12 | . | . | . | . | . | . | /
CCN1/C(=C/c2ccc3cc(C)cc(C)c3[n+]2CC)Sc2cc(C)ccc21 | 101 | . | 43 | . | 61 | 86 | 37
O=Nc1c(-c2c(O)[nH]c3cc(Br)ccc23)[nH]c2ccccc12 | / | / | 23 | / | / | / | .
CC(=O)c1sc2nsc(SCCN3CCOCC3)c2c1N | . | / | 24.1 | . | / | . | .
CCc1nn(C(C)C(=O)N2CCN(c3ccc(OC)cc3)CC2)c(=O)c2cc3occc3n12 (centres undefined) | / | / | 44 | / | / | / | 24
CCOC(=O)c1ccc(NC(=O)Nc2ccon2)cc1 | 88 | / | 87 | 93 | / | 88 | 65
O=C(Oc1c(CN2CCOCC2)cc(Cl)c2cccnc12)c1ccccc1Br | . | / | 24.5 | . | / | . | .
Cc1ccc(C)c(S(=O)(=O)Nc2ccc(C(=O)N3CCCCC3)cc2)c1 | / | / | . | / | / | / | /
COC(=O)c1[nH]c2c(c1C)C(=O)CC(c1cccc(OC)c1)C2 (centres undefined) | / | / | 86.2 | / | / | / | 61.5
Cc1ccc(C(=O)N2CCN(c3ncccn3)CC2)cc1 | / | / | . | / | / | / | /
CCOC(=O)c1sc2ncn(C(C)C(=O)OC)c(=O)c2c1C (centres undefined) | . | . | . | . | . | . | /
c1ccc(Cn2nnc3c(N4CCCCCC4)ncnc32)cc1 | . | . | . | . | . | . | /
CCOc1ccc(C(=O)c2ccncc2)cc1 | . | . | . | . | . | . | /
CC(C)c1nnc(NC(=O)CCC(=O)N2CCC(Cc3ccccc3)CC2)s1 | / | / | . | / | / | / | /
O=C(C1CCCN(S(=O)(=O)c2ccc(F)cc2)C1)N1CCCCCC1 (centres undefined) | / | / | . | / | / | / | /
O=C(Nc1ccc(Cl)c(Cl)c1)Nc1ccon1 | / | / | 74 | / | / | / | 58
CC1CCN(Cc2ccc(-c3nnn(CC(=O)Nc4ccccc4Cl)n3)cc2)CC1 | . | . | 34 | . | . | . | 26
COc1cc2[nH]c(C(=O)Nc3ccc(F)cc3)cc2c(OC)c1OC | / | / | 57 | / | / | / | 27
Cn1nc([N+](=O)[O-])nc1Sc1nnc(-c2ccccc2)o1 | 92.1 | . | 68.0 | . | 94.6 | 75.9 | 67.9
c1ccc(OCCN2CCN(C(c3ccccc3)c3ccccc3)CC2)cc1 | / | / | . | / | / | / | /
COc1ccc(NS(=O)(=O)c2cccc(NC(=O)c3ccc(Cl)nc3)c2)cc1 | 62.8 | 16.1 | 33.3 | . | . | 78.2 | .
